This is a sample that favours compounds with a hit; in the whole collection about 3.5% have one here.
MrgX1 agonist: activates human MrgX1 receptor signaling. Q96LB2. MrgX1-HEK293 cells, Fluo-4 calcium fluorescence, agonist mode; active compounds read high. B-score at 10 µM. hit rate 0.44% among 310,000. AID 588627;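 active = calcium response B-score plate-corrected fluorescence ratio at least 3 library SD, with starting fluorescence B-score inside 5 SD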
Target sequence (Q96LB2 whole entry, looked up): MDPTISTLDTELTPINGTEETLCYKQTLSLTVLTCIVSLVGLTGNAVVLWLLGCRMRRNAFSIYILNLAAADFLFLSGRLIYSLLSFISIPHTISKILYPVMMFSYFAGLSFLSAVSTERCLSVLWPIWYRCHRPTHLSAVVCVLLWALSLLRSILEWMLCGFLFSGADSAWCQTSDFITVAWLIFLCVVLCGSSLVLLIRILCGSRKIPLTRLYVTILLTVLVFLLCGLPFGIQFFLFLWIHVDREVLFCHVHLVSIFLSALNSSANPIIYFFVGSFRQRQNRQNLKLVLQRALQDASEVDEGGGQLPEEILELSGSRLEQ
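Test system: HEK293 cells stably expressing human MrgX1 receptor; Input: fifteen thousand cells per well; Dosing: compound delivered in addition one of three; Schedule: overnight seeding, then 1 h dark dye loading; Technique: Fluo-4 NW calcium fluorescence; Measure: B-scored fluorescence response ratio; Controls: positive and negative controls per plate.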
MrgX1 antag: blocks BAM8-22 activation of human MrgX1 receptor; Q96LB2; MRGX1-HEK293 calcium flux, Fluo-4, BAM8-22 antagonism; active compounds read low; B-score at 10 µM; hit rate 1.3% among 310,000; AID 588676;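 active = calcium-response B-score plate-corrected more than 3 library SD below zero, starting fluorescence within 5 deviations, no agonist response on first addition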;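 also: peak minus trough fluorescence over baseline after final BAM8-22 challenge near maximal dose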
RGS4 act: RGS4 potentiation or activation. hit rate 0.92% among 310,000. B-score at 10 µM. HEK293 M3R/inducible RGS4, carbachol calcium flux Fluo4; active compounds read low. AID 463111;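 active = B-score of the integrated calcium signal more than 4 SD below the library mean, with starting fluorescence not abnormally high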;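 also: negative B-score means reduced calcium response which marks RGS4 activation or potentiation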
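System: HEK293 FlpIn-TREx cells, stable M3R, doxycycline-inducible RGS4. Timing: overnight RGS4 induction, 30 min dye load 37 °C, 20 min compound RT. Also added: carbachol, ECmax concentration. Measured by: Fluo4 fluorescence kinetic imaging of calcium. Evaluation: integrated calcium ratio converted to B score.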
RGS4 inh: inhibitors of human RGS4 | B-score at 10 µM | HEK293 M3R/RGS4 inducible, Fluo-4 calcium flux; active compounds read high; triggered by carbachol at its EC20 | hit rate 0.45% among 310,000 | P49798;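 active = B-score, a plate-corrected calcium signal, over three deviations above library mean, with baseline fluorescence within five deviations of library mean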;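 also: RGS4 expression induced by doxycycline in cells with stable M3 receptor; B-score is computed from the integrated fluorescence ratio over baseline after carbachol; higher B-score means a larger calcium signal and so more RGS4 inhibition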
Target sequence (P49798 whole entry, looked up): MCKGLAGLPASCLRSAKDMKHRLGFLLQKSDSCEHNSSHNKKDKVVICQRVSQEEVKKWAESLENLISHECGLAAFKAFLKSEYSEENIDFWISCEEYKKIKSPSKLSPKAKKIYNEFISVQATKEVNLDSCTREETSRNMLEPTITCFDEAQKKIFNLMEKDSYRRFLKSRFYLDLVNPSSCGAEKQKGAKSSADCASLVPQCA
MrgX1 PAM: human MrgX1 positive allosteric modulation, primary screen; Q96LB2; MrgX1-HEK293, Fluo-4 calcium flux, FDSS; active compounds read high; B-score at 10 µM; hit rate 0.63% among 310,000; AID 588675;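 active = plate-corrected calcium response at least 3 library SD above typical, normal starting fluorescence, not activating the receptor alone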;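 also: compound read alongside a low EC10 to EC30 dose of BAM8-22 agonist; peak minus trough fluorescence over baseline measured at the second addition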
MrgX1 ant reconf: confirmation of human MrgX1 receptor antagonists; shares compounds with MrgX1 antag; MrgX1-HEK293, BAM8-22 calcium flux, Fluo-4; active compounds read low; remaining BAM8-22 calcium response % of control (active compounds read low), % at 10 µM; hit rate 19% among 2,300; AID 602420;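 active = remaining agonist calcium response no higher than 100% minus 3 SD of agonist-only control wells, with starting fluorescence near control levels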;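 also: agonist BAM8-22 given at a near maximal EC90 to ECmax level; peak minus minimum fluorescence divided by baseline after agonist addition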
HEK293 Ca flux: activity in parental HEK293 cells lacking MrgX1 | shares compounds with MrgX1 antag | Fluo-4 calcium fluorescence, FDSS | fluorescence ratio F(max-min)/F0 at 10 µM | hit rate 2% among 4,000 | AID 624111;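 active = duplicate-averaged calcium fluorescence ratio at least three times the standard deviation of buffer wells, a nonspecific response in parental cells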
HEK293 Ca counter: activity in parental HEK293 cells without MrgX1 | shares compounds with MrgX1 antag | parental HEK293 calcium flux, Fluo-4 fluorescence ratio; active compounds read high | fluorescence ratio F(max-min)/F0 at 10 µM | hit rate 0.4% among 4,000;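 active = calcium fluorescence ratio, averaged over duplicates, at least 3 SD of the buffer-well ratio, meaning a nonspecific response in receptor-free cells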;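 also: untransfected parental HEK293 lacking MrgX1 used as counterscreen for MrgX1 allosteric activators; fluorescence change taken during the second addition on a kinetic imager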
HEK293 Ca cntr2: MrgX1 activator counter-screen hit in parental HEK293 cells; shares compounds with MrgX1 antag; Fluo-4 calcium fluorescence (FDSS); active compounds read high; fluorescence ratio F(max-min)/F0 at 10 µM; hit rate 8.7% among 4,000; AID 624115;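 active = calcium fluorescence ratio at least three times the spread of buffer wells, meaning a non-specific response in parental cells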
A number is an active result; 0 = inactive; - = no result given.

SMILES	MrgX1 agonist	MrgX1 antag	RGS4 act	RGS4 inh	MrgX1 PAM	MrgX1 ant reconf	HEK293 Ca flux	HEK293 Ca counter	HEK293 Ca cntr2
COc1ccc(CNC(=S)Nc2ccccc2)cc1Cl	0	0	0	0	0	-	-	-	-
COc1cccc(-c2nc(NC3CCCC3)c3ccccc3n2)c1O	0	-5.07	0	0	0	74.0%	0	0	0
Cc1ccc(C(C)C)c(OCC(=O)N2CCOCC2)c1	0	-5.99	0	0	0	0	0	0	0
Cc1oc(CC(C)C)c(CN)c1C(=O)O	0	-4.6	0	0	0	0	0	0	0
CCNc1nc2c(c(=O)[nH]c(=O)n2C)n1CC(C)C	0	-4.59	0	0	0	0	0	0	0
Cn1ncc(Cl)c1C(=O)N1CCN(S(=O)(=O)c2ccc(Cl)s2)CC1	0	0	0	0	0	-	-	-	-
O=[N+]([O-])c1c(Nc2cccc(O)c2)cc(Cl)c2nonc12	0	-11	0	0	0	0	0	0	0
Cc1cc(Cl)c2oc(C(=O)N3CCCCC3CCN3CCCC3=O)c(C)c2c1 (stereo not drawn)	0	0	0	0	0	-	-	-	-
CCN(CC(=O)Nc1ccc2c(c1)OCCO2)C(=O)C(C)Oc1ccc(Cl)cc1 (stereo not drawn)	0	0	0	0	0	-	-	-	-
O=C(CSCc1cc(=O)n2nc(C3CC3)sc2n1)Nc1ccc(F)cc1	0	0	0	0	0	-	-	-	-
COCCN1C2=C(C(=O)CC(C)(C)C2)C(c2ccc(OC)c(OC)c2)C2=C1CC(C)(C)CC2=O	0	0	0	0	0	-	-	-	-
O=C(c1ccc(Cn2cc([N+](=O)[O-])cn2)o1)N1CCCCCC1	0	0	0	0	0	-	-	-	-
Cc1ccc(CC(=O)Nc2nnc(-c3ccc(F)cc3)o2)c(C)c1	0	0	0	0	0	-	-	-	-
CC(=O)c1ccc(N2CCN(C(=O)CCS(=O)(=O)c3ccc4c(c3)NC(=O)CS4)CC2)cc1	0	0	0	0	0	-	-	-	-
COc1ccc2c(C)cc(N3CCN(Cc4ccccc4)CC3)nc2c1	0	0	0	0	0	-	-	-	-
CCOc1cc(N2CCOCC2)c(OCC)cc1NC(=O)c1ccc(C)cc1	0	-12	0	0	0	0	0	0	0
COc1cc(C(=O)OCC(=O)N2CCC(Cc3ccccc3)CC2)cc(OC)c1OC	0	0	0	0	0	-	-	-	-
CN(C)c1oc(-c2ccccc2Cl)nc1P(=O)(c1ccccc1)c1ccccc1	0	0	0	0	0	-	-	-	-
Cc1ccc(C)c(NC(=O)CCN2C(=O)[C@@H]3Cc4ccccc4CN3C2=O)c1	0	0	0	0	0	-	-	-	-
Cc1oc2c(c(C)cc3oc(=O)c(CC(=O)N[C@@H](CCCNC(N)=O)C(=O)O)c(C)c32)c1C	0	0	0	0	0	-	-	-	-
COc1cccc(CN(C(=O)c2ccco2)C2CCS(=O)(=O)C2)c1 (stereo not drawn)	0	-4.8	0	0	0	0	0	0	0
COc1ccccc1/C=C/C=N/n1c(-c2ccccn2)n[nH]c1=S	0	0	0	0	0	-	-	-	-
Cc1ccc(Cn2ccsc2=NC(=O)COC(=O)c2ccc(O)cc2O)cc1	0	-7.7	0	0	0	0	0	0	0
COc1cccc(-c2nnc(SCC(=O)Nc3ccc4c(c3)OCCO4)n2Cc2ccco2)c1	0	-6.39	0	0	0	0	0	0	0
CC1Cc2ccccc2N1S(=O)(=O)c1cccc(C(=O)Nc2cccnc2)c1 (stereo not drawn)	0	-4.6	0	0	0	0	0	0	0
SMILES	MrgX1 agonist	MrgX1 antag	RGS4 act	RGS4 inh	MrgX1 PAM	MrgX1 ant reconf	HEK293 Ca flux	HEK293 Ca counter	HEK293 Ca cntr2
CC1(C)Cc2c(C#N)c(N)n(-c3ccccc3)c(=O)c2CO1	0	-12.9	0	0	0	0	0	0	0
Cc1ccc(CS(=O)Cc2ccc(C(=O)NCCc3ccccc3)o2)cc1 (stereo not drawn)	0	0	0	0	0	-	-	-	-
Cn1cc(/C=C/c2cc[n+](C)cc2)c2cc(F)ccc21	0	0	0	0	0	-	-	-	-
COc1cccc(C(=O)NCc2cccnc2)c1	0	-5.54	0	0	0	0	0	0	0
CC1CCC(C(C)C)C(OC(=O)Cn2c(-c3ccc(Cl)cc3)[n+](C)c3ccccc32)C1 (stereo not drawn)	0	-9.93	-8.58	0	0	45.3%	0	0	0
O=C(NCc1ccccc1)c1ccc2c(=O)n3c(nc2c1)CCCCC3	0	0	0	0	0	-	-	-	-
Cc1cccc(N(C)S(=O)(=O)c2cccc3nsnc23)c1	0	-5.02	0	0	0	0	0	0	0
COc1ccc(NS(=O)(=O)c2cc3c(cc2C)NC(=O)CO3)c(OC)c1	0	-4.9	0	0	0	0	0	0	0
O=C(/C(=C(\[O-])c1ccccc1)[n+]1ccc2ccccc2c1)c1ccccc1	0	0	0	0	0	-	-	-	-
NC(=O)c1csc(-c2ccncc2)n1	0	-5.6	0	0	0	0	0	0	0
COc1cccc(C2NC(=O)CCC2[N+](=O)[O-])c1 (stereo not drawn)	0	0	0	0	0	-	-	-	-
Cc1[nH]c2ccccc2c(=O)c1CN1CCCCC1	0	-6.81	0	0	0	0	0	0	0
CCCc1nnc(-c2ccc(OC)cc2)o1	0	-6	0	0	0	0	0	0	0
COc1cccc(C(=O)Nc2cccnc2)c1	0	-4.97	0	0	0	0	0	0	0
O=C(N/N=C/c1ccc([N+](=O)[O-])o1)C(=O)Nc1ccc(C(=O)O)cc1	0	0	0	0	0	-	-	-	-
CCCn1cnc2scc(-c3ccc(C)c(C)c3)c2c1=O	0	0	0	0	0	-	-	-	-
CCc1ccc(OCCCC(=O)Nc2ccc(S(=O)(=O)Nc3cc(C)nc(C)n3)cc2)cc1	0	0	0	0	0	-	-	-	-
CCOC(=O)c1cnc2c(-c3ccccc3)cnn2c1C	0	-5	0	0	0	0	0	0	0
CC(C)CCNC(=O)c1cc(-c2ccncc2)nc2ccc(S(=O)(=O)N3CCOCC3)cc12	0	-8.29	0	0	0	0	0	0	0
O=C(O)Cc1sc(NC2CCCCC2)nc1-c1ccc(Cl)cc1	0	-9.6	0	0	0	82%	0	0	0

Screens deposited in PubChem by Johns Hopkins Ion Channel Center.
